Published values from different studies.
Each line is one published result; the experiments were not run side by side.
Target: Rho-associated protein kinase 1 (ROCK1, Homo sapiens, UniProt Q13464)

observed	mode	technique	tested at	measurement	result	SMILES
binding	–	–	1 µM	remaining binding	17%	CN1CCN(C(=O)c2ccc(NC(=O)Nc3ccc(N(C)c4ccnc(Nc5ccc(CS(C)(=O)=O)cc5)n4)cc3)cc2)CC1
enzyme activity	inhibitor	–	1 µM	inhibition	26%	C=CC(=O)N1CCC[C@@H](n2nc(-c3ccc(Oc4ccccc4)cc3)c3c(N)ncnc32)C1
binding	–	–	1 µM	remaining binding	106%	COc1ccc2oc(-c3ccc4nc(N)oc4c3)c/c(=N\c3ccccc3NC(=O)CCN)c2c1
enzyme activity	inhibitor	–	0.1 µM	inhibition	-3.74%	Cc1cc(O)c(-c2ccc([C@@H](C)CN(C)C)cc2)c2c1[nH]c(=O)c1sccc12
cell-free assay	–	–	1 µM	remaining signal	100%	C[C@H]1CC[C@H](n2c3cnccc3c3cnc(Nc4ccc5c(n4)CCN(C(=O)CO)C5)nc32)CC1
enzyme activity	inhibitor	–	0.1 µM	remaining activity	7.04%	Cc1cc(-c2ccnc3[nH]cc(F)c23)cc(F)c1[C@@]1(O)[C@H](C)CN(C2CCS(=O)(=O)CC2)C[C@@H]1C
binding	–	competition with immobilised ligand	0.5 µM	remaining binding	100%	CCCCC(=O)Nc1ccc(-c2ccc3ncn(CCC)c(=O)c3c2)cn1
enzyme activity	inhibitor	–	1 µM	inhibition	43%	CO[C@@H]1[C@H](N(C)C(=O)c2ccccc2)C[C@H]2O[C@]1(C)n1c3ccccc3c3c4c(c5c6ccccc6n2c5c31)C(=O)NC4
enzyme activity	inhibitor	–	15 nM	remaining activity	48.7%	Cc1cc(-c2ccnc3[nH]cc(F)c23)cc(F)c1[C@@]1(O)[C@H](C)CN(C(=O)CN)C[C@@H]1C
